Key:
Type in all cases: cell-based
[1] = target: T1, E3 ubiquitin-protein ligase Mdm2/Histone deacetylase 1 (Homo sapiens) (UniProt Q00987+Q13547); experiment: PROTAC activity at MDM2/HDAC1 in human HCT-116 cells assessed as decrease in HDAC1 abundance by measuring remaining activity at 0.01 uM measured after 24 hrs by Western blot analysis (reference value: 100%)
How it was run: (§1)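 HCT116 cells seeded in six-well plates for 24 h, then exposed 24 h to compound (0.01–10 μM) or DMSO in fresh medium. Lysis in Tris-HCl/NaCl/NP-40/Triton X-100 with protease inhibitor. Bradford-normalised 30 μg protein per lane. Quantitative Western blot used specific HDAC1, HDAC2, HDAC3, LSD1 or Sin3a antibodies with IRDye secondaries. Abundance compared with DMSO, n = 2 replicates.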

[2] = target: Lysine-specific histone demethylase 1A (Homo sapiens) (UniProt O60341); experiment: Induction of LSD1 degradation in human HCT-116 cells assessed as reduction in LSD1 abundance by measuring remaining activity at 1 uM measured after 24 hrs by Western blot analysis (reference value: 100%); how it was run: as §1
[3] = target: T2, E3 ubiquitin-protein ligase Mdm2/Histone deacetylase 3 (Homo sapiens) (UniProt Q00987+O15379); experiment: PROTAC activity at MDM2/HDAC3 in human HCT-116 cells assessed as reduction in HDAC3 abundance by measuring remaining activity at 0.5 uM measured after 24 hrs by Western blot analysis
How it was run: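 HCT116 cells in DMEM with 10% FBS and glutamine/penicillin/streptomycin at 37 °C, 5% CO2. Seeded 4 × 10^5 cells/well, after 24 h treated 24 h with DMSO or compound in fresh medium. Lysed in Tris-HCl/NaCl/NP-40/Triton X-100 buffer with protease inhibitor, Bradford-quantified, 30 μg protein per lane. Quantitative Western blot with specific HDAC1/2/3 antibodies, IRDye secondaries, infrared imaging, versus DMSO. n = 2 replicates.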

[4] = target: T2, E3 ubiquitin-protein ligase Mdm2/Histone deacetylase 3 (Homo sapiens); experiment: PROTAC activity at MDM2/HDAC3 in human HCT-116 cells assessed as reduction in HDAC3 abundance by measuring remaining activity at 0.01 uM measured after 24 hrs by Western blot analysis; how it was run: as §1
[5] = target: T1, E3 ubiquitin-protein ligase Mdm2/Histone deacetylase 1 (Homo sapiens); experiment: PROTAC activity at MDM2/HDAC1 in human HCT-116 cells assessed as decrease in HDAC1 abundance by measuring remaining activity at 0.5 uM measured after 24 hrs by Western blot analysis (reference value: 100%); how it was run: as §1
[6] = target: T1, E3 ubiquitin-protein ligase Mdm2/Histone deacetylase 1 (Homo sapiens); experiment: PROTAC activity at MDM2/HDAC1 in human HCT-116 cells assessed as decrease in HDAC1 abundance by measuring remaining activity at 10 uM measured after 24 hrs by Western blot analysis (reference value: 100%); how it was run: as §1
[7] = target: Lysine-specific histone demethylase 1A (Homo sapiens) (UniProt O60341); experiment: Induction of LSD1 degradation in human HCT-116 cells assessed as reduction in LSD1 abundance by measuring remaining activity at 0.25 uM measured after 24 hrs by Western blot analysis (reference value: 100%); how it was run: as §1
[8] = target: T3, E3 ubiquitin-protein ligase Mdm2/Histone deacetylase 2 (Homo sapiens) (UniProt Q00987+Q92769); experiment: PROTAC activity at MDM2/HDAC2 in human HCT-116 cells assessed as decrease in HDAC2 abundance by measuring remaining activity at 0.01 uM measured after 24 hrs by Western blot analysis (reference value: 100%); how it was run: as §1
[9] = target: Lysine-specific histone demethylase 1A (Homo sapiens) (UniProt O60341); experiment: Induction of LSD1 degradation in human HCT-116 cells assessed as reduction in LSD1 abundance by measuring remaining activity at 0.025 uM measured after 24 hrs by Western blot analysis (reference value: 100%); how it was run: as §1
[10] = target: T4, Paired amphipathic helix protein Sin3a (Homo sapiens) (UniProt Q96ST3); experiment: Induction of SIN3A degradation in human HCT-116 cells assessed as reduction in SIN3A abundance by measuring remaining activity at 0.05 uM measured after 24 hrs by Western blot analysis (reference value: 100%); how it was run: as §1
T4 sequence (whole entry): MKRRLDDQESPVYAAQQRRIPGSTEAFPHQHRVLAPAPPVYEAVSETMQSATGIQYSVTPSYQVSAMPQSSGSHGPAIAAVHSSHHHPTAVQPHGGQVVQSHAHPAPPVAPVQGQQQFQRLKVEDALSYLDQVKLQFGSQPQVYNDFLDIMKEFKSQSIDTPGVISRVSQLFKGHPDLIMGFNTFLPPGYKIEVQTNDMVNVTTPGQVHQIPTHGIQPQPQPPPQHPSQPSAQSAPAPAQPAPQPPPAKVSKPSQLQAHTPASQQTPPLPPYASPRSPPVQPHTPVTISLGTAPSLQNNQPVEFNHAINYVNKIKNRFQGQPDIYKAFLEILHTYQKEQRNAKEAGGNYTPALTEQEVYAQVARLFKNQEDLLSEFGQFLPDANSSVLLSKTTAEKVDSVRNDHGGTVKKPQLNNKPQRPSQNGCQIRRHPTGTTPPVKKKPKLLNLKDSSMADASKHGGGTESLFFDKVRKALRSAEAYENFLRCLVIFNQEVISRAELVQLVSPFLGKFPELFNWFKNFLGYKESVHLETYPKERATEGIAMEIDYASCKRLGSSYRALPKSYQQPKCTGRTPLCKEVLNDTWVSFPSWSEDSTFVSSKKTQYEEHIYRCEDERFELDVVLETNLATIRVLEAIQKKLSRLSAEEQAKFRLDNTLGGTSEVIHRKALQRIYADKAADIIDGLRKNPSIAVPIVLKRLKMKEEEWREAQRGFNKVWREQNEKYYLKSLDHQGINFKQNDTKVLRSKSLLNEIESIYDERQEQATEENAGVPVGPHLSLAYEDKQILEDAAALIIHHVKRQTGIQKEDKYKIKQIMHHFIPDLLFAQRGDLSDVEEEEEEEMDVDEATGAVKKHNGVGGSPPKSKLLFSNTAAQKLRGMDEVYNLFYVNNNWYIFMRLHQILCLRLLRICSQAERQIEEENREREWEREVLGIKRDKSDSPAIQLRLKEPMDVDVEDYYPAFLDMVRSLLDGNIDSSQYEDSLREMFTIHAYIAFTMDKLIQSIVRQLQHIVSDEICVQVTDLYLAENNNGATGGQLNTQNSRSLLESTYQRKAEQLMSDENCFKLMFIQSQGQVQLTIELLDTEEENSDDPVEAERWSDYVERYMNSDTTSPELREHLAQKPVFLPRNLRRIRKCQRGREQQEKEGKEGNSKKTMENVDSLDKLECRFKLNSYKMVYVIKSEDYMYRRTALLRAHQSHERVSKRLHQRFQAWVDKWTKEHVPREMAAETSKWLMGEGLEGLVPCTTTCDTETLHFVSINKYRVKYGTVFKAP

[11] = target: T3, E3 ubiquitin-protein ligase Mdm2/Histone deacetylase 2 (Homo sapiens); experiment: PROTAC activity at MDM2/HDAC2 in human HCT-116 cells assessed as decrease in HDAC2 abundance by measuring remaining activity at 0.1 uM measured after 24 hrs by Western blot analysis (reference value: 100%); how it was run: as §1
[12] = target: T3, E3 ubiquitin-protein ligase Mdm2/Histone deacetylase 2 (Homo sapiens); experiment: PROTAC activity at MDM2/HDAC2 in human HCT-116 cells assessed as decrease in HDAC2 abundance by measuring remaining activity at 0.25 uM measured after 24 hrs by Western blot analysis (reference value: 100%); how it was run: as §1

T3 sequence (Q00987 whole entry, looked up): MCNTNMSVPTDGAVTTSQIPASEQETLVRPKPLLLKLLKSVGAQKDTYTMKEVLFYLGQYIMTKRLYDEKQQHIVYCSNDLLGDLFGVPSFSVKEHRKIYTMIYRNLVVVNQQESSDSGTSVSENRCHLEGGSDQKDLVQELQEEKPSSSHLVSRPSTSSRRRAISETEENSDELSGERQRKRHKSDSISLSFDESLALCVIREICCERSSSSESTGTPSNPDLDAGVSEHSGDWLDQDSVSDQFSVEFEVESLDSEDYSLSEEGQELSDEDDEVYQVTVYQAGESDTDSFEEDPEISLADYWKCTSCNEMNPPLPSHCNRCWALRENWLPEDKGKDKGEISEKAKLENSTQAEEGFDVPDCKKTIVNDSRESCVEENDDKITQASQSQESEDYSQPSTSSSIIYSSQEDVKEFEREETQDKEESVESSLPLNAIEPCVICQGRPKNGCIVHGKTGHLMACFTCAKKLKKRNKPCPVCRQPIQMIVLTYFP
T3 sequence (Q92769 whole entry, looked up): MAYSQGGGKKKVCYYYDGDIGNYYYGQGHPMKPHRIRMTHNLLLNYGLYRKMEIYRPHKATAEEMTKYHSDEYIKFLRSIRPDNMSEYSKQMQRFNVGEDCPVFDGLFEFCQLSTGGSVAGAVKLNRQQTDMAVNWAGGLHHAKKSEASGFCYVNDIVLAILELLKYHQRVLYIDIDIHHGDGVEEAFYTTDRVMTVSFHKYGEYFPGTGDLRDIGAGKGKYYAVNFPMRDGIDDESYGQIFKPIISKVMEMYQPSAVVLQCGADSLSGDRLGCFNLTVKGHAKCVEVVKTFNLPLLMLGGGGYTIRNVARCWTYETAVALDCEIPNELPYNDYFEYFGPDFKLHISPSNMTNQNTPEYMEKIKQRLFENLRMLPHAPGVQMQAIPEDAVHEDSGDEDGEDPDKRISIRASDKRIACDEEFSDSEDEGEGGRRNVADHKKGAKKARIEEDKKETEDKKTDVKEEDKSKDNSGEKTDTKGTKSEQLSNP
T1 sequence (Q00987 whole entry, looked up): as the sequence (Q00987 whole entry, looked up) above
T1 sequence (Q13547 whole entry, looked up): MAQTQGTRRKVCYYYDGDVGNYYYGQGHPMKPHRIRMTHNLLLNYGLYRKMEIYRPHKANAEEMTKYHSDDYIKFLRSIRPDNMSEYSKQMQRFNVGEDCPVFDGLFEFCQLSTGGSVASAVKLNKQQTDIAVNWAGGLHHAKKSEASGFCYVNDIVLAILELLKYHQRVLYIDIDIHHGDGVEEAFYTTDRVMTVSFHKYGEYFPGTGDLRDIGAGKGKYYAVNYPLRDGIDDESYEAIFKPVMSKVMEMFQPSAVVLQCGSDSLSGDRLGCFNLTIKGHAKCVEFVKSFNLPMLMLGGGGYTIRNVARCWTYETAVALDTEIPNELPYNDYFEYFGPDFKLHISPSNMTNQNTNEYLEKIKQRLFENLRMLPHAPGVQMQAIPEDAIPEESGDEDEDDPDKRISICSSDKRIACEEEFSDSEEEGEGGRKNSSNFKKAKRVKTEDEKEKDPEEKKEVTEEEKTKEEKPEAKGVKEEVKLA
T2 sequence (O15379 whole entry, looked up): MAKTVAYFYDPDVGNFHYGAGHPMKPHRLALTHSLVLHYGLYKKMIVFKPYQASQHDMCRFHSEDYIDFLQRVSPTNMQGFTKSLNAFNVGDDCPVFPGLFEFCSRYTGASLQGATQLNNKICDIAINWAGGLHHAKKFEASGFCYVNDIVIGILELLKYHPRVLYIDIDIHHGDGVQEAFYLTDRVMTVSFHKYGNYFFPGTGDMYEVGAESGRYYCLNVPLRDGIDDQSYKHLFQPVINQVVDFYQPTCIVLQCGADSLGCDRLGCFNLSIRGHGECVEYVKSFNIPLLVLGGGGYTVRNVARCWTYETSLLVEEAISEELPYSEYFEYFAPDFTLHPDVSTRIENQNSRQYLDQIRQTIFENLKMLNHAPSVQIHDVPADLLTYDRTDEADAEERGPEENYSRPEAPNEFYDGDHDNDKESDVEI
T2 sequence (Q00987 whole entry, looked up): as the sequence (Q00987 whole entry, looked up) above

Activity [1]: 108% | Activity [2]: 81% | Activity [3]: 106% | Activity [4]: 98% | Activity [5]: 67% | Activity [6]: 36% | Activity [7]: 95% | Activity [8]: 97% | Activity [9]: 102% | Activity [10]: 103% | Activity [11]: 92% | Activity [12]: 90%
SMILES: COc1cc(C(=O)NCCOCCOCCOCCOCCC(=O)Nc2ccc(C(=O)Nc3ccccc3N)cc2)ccc1NC(=O)[C@@H]1N[C@@H](CC(C)(C)C)[C@](C#N)(c2ccc(Cl)cc2F)[C@H]1c1cccc(Cl)c1F

Reference: ChEMBL document CHEMBL5357024, “MDM2 Antagonist Idasanutlin Reduces HDAC1/2 Abundance and Corepressor Partners but Not HDAC3” (ACS Med Chem Lett, 2024)
